According to ChEMBL document CHEMBL4414574, “Structure-Based Discovery and Development of a Series of Potent and Selective Bromodomain and Extra-Terminal Protein Inhibitors” (J Med Chem, 2019):
Active and inactive are the calls of the source. The rule behind the calls is not given here.

What was measured:
[1] = biological target: SWI/SNF-related matrix-associated actin-dependent regulator of chromatin subfamily A member 2 (Homo sapiens) (UniProt P51531); experiment: Binding affinity to human partial length SMARCA2 (S1377 to Q1486 residues) expressed in Escherichia coli BL21 cells assessed as residual binding level at 1 uM measured after 1 hr by quantitative PCR based BROMOscan assay relative to control
Outline: (§1)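 Bromodomain panel screen (32 bromodomains) run at 1 μM single concentration; primary binding reported as 'Percent Control', lower values meaning stronger interaction.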

[2] = Tmax in ICR mouse at 10 mg/kg, po administered via gavage measured after 0.25 to 24 hrs by UPLC/MS analysis; type: ADME, organism-based; conditions: in vivo
Outline: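 Male ICR mice dosed orally (3, 10 or 100 mg/kg, per line) in 1% DMSO/0.5% HPMC vehicle; plasma drug levels measured.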

Cytochrome P450 2C19 = Cytochrome P450 2C19 (Homo sapiens, UniProt P33261); experiment: Time-dependent inhibition of CYP2C19 in human liver microsomes at 10 uM using mephenytoin as substrate preincubated up to 30 mins followed by NADPH generating system addition and measured after 10 mins; type: ADME
Outline: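 Human liver microsomes 0.2 mg/mL, 100 mM phosphate pH 7.4, 10 μM test compound, preincubated 0, 5, 10 and 30 min at 37 °C; then NADPH plus probe cocktail (5 μM midazolam, 50 μM testosterone, 5 μM dextromethorphan, 10 μM diclofenac, 50 μM phenacetin, 50 μM S-(+)-mephenytoin) added; 10 min reaction; kobs in units of 10^-4/min.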

[3] = Half life in mouse liver microsomes at 1 uM preincubated for 5 mins followed by NADPH addition and measured after 5 to 30 mins by LC/MS/MS analysis; type: ADME, Microsome; conditions: microsomes, 1 µM
CYP3A4 = CYP3A4 (Homo sapiens, UniProt P08684); experiment: Reversible inhibition of CYP3A4 in human liver microsomes at 10 uM using midazolam or testosterone as substrate preincubated for 5 mins followed by NADPH addition and measured after 20 mins relative to control; type: ADME; conditions: probe midazolam or testosterone
Outline: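 Human liver microsomes 0.2 mg/mL, 100 mM phosphate pH 7.4, 10 μM test compound, probe cocktail (10 μM midazolam, 100 μM testosterone, 10 μM dextromethorphan, 20 μM diclofenac, 100 μM phenacetin, 100 μM mephenytoin); organic solvent <1%; 5 min preincubation at 37 °C, started with NADPH-generating system, 20 min reaction; metabolite formation expressed relative to PBS control.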

[4] = biological target: Chromatin remodeling regulator CECR2 (Homo sapiens) (UniProt Q9BXF3); experiment: Binding affinity to human partial length CECR2 (P423 to D543 residues) expressed in Escherichia coli BL21 cells assessed as residual binding level at 1 uM measured after 1 hr by quantitative PCR based BROMOscan assay relative to control
Outline: (§2)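 A BROMOScan competition-binding panel of 32 bromodomains was run at a single 1 μM compound concentration. Results are primary-screen 'Percent Control', where lower values indicate stronger binding.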

[5] = biological target: Protein polybromo-1 (Homo sapiens) (UniProt Q86U86); experiment: Binding affinity to human partial length PB1 bromodomain 5 (S645 to D766 residues) expressed in Escherichia coli BL21 cells assessed as residual binding level at 1 uM measured after 1 hr by quantitative PCR based BROMOscan assay relative to control; outline: as §1
[6] = biological target: ATPase family AAA domain-containing protein 2 (Homo sapiens) (UniProt Q6PL18); experiment: Binding affinity to human partial length ATAD2A (Q981 to R1108 residues) expressed in Escherichia coli BL21 cells assessed as residual binding level at 1 uM measured after 1 hr by quantitative PCR based BROMOscan assay relative to control; outline: as §2
[7] = biological target: Bromodomain and PHD finger-containing protein 3 (Homo sapiens) (UniProt Q9ULD4); experiment: Binding affinity to human partial length BRPF3 (E588 to G701 residues) expressed in Escherichia coli BL21 cells assessed as residual binding level at 1 uM measured after 1 hr by quantitative PCR based BROMOscan assay relative to control; outline: as §2
[8] = biological target: Bromodomain-containing protein 2 (Homo sapiens) (UniProt P25440); experiment: Inhibition of BRD2 bromodomain 1 (unknown origin)
[9] = biological target: Tyrosine-protein kinase ABL1 (Homo sapiens) (UniProt P00519); experiment: Inhibition of Abl (unknown origin) at 10 uM using poly (Glu, Tyr) 4:1 as substrate after 60 mins by ELISA
NCI-H522 = experiment: Antiproliferative activity against human NCI-H522 cells after 72 hrs by CCK8 or SRB assay; type: functional, cell-based
SK-OV-3 = experiment: Antiproliferative activity against human SKOV3 cells after 72 hrs by CCK8 or SRB assay; type: functional, cell-based
MV4-11 [10] = experiment: Induction of apoptosis in human MV4-11 cells assessed as increase in cleaved caspase-8 level after 24 hrs by Western blot analysis; type: functional, cell-based
Outline: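 MV4-11 cells exposed to test agent at the indicated doses for 24 h. Lysates immunoblotted for full-length and cleaved caspase-3, -7, -8 and -9, with GAPDH as the loading reference.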

MV4-11 [11] = experiment: Induction of apoptosis in human MV4-11 cells assessed as reduction in BCL-xL level after 24 hrs by Western blot analysis; type: functional, cell-based
Outline: (§3)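 MV4-11 cells exposed to compound at the indicated doses for 24 h; lysates probed by Western blotting for the target protein, with GAPDH as loading control.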

MV4-11 [12] = experiment: Induction of apoptosis in human MV4-11 cells assessed as reduction in PUMA level after 24 hrs by Western blot analysis; type: functional, cell-based; outline: as §3
[13] = Ratio of drug level in brain to plasma in ICR mouse at 50 mg/kg, po administered via gavage measured after 0.25 to 24 hrs by UPLC/MS analysis; type: ADME, organism-based
Outline: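 Male ICR mice dosed orally at 50 mg/kg in 1% DMSO/0.5% HPMC; drug measured in plasma and brain.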

[14] = Cmax in rat plasma at 50 mg/kg, po; type: ADME, organism-based; design: dose 50 mg/kg, route oral
[15] = AUC (0 to t) in rat plasma at 50 mg/kg, po; type: ADME, organism-based
Outline: (§4)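 Compound was given orally or intravenously in 1% DMSO/0.5% HPMC vehicle. Concentrations in plasma, or in brain where stated, gave Tmax, Cmax, T1/2, AUC0-t and AUC0-inf.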

[16] = AUC (0 to infinity) in ICR mouse plasma at 50 mg/kg, po administered via gavage measured after 0.25 to 24 hrs by UPLC/MS analysis; type: ADME, organism-based; design: dose 50 mg/kg, route oral, time infinity
Outline: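 Male ICR mice were dosed orally in 1% DMSO/0.5% HPMC vehicle. Plasma (and brain, where stated) concentrations gave Tmax, Cmax, T1/2, AUC0-t and AUC0-inf.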

[17] = AUC (0 to infinity) in rat brain at 50 mg/kg, po; type: ADME, organism-based; design: dose 50 mg/kg, time infinity, route oral; outline: as §4
[18] = AUC (0 to infinity) in rat plasma at 10 mg/kg, po; type: ADME, organism-based; design: dose 10 mg/kg, route oral, time infinity; outline: as §4
[19] = Half life in ICR mouse plasma at 50 mg/kg, po administered via gavage measured after 0.25 to 24 hrs by UPLC/MS analysis; type: ADME, organism-based
Outline: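 Male ICR mice dosed orally in 1% DMSO/0.5% HPMC vehicle; plasma or brain drug levels used to derive Tmax, Cmax, AUC0-t, AUC0-inf and T1/2.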

[20] = Half life in rat plasma at 3 mg/kg, iv; type: ADME, organism-based

Chain of Bromodomain-containing protein 2 (Homo sapiens) (P25440 whole entry, looked up): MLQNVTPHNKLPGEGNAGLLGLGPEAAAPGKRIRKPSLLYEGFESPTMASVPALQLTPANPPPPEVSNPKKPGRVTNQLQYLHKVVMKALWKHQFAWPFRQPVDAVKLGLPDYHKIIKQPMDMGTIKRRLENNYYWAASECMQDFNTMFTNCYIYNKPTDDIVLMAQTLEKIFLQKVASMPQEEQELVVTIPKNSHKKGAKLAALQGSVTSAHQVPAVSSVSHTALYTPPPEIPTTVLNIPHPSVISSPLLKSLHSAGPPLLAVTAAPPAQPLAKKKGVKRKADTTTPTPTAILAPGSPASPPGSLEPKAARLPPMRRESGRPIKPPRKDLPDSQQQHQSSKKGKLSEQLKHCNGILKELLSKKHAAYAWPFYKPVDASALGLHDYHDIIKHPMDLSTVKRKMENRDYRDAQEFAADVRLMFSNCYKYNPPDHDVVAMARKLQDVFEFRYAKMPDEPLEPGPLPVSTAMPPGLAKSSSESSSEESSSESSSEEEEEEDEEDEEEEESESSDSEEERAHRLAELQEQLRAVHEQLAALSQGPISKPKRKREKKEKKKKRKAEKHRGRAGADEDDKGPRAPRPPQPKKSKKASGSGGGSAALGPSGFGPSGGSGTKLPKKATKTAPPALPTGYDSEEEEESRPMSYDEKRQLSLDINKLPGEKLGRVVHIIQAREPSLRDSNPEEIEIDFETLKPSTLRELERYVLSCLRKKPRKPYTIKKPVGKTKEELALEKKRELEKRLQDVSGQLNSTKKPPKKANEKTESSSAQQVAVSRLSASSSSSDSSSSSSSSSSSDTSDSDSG
Chain of Chromatin remodeling regulator CECR2 (Homo sapiens) (Q9BXF3 whole entry, looked up, the tested form may be a part): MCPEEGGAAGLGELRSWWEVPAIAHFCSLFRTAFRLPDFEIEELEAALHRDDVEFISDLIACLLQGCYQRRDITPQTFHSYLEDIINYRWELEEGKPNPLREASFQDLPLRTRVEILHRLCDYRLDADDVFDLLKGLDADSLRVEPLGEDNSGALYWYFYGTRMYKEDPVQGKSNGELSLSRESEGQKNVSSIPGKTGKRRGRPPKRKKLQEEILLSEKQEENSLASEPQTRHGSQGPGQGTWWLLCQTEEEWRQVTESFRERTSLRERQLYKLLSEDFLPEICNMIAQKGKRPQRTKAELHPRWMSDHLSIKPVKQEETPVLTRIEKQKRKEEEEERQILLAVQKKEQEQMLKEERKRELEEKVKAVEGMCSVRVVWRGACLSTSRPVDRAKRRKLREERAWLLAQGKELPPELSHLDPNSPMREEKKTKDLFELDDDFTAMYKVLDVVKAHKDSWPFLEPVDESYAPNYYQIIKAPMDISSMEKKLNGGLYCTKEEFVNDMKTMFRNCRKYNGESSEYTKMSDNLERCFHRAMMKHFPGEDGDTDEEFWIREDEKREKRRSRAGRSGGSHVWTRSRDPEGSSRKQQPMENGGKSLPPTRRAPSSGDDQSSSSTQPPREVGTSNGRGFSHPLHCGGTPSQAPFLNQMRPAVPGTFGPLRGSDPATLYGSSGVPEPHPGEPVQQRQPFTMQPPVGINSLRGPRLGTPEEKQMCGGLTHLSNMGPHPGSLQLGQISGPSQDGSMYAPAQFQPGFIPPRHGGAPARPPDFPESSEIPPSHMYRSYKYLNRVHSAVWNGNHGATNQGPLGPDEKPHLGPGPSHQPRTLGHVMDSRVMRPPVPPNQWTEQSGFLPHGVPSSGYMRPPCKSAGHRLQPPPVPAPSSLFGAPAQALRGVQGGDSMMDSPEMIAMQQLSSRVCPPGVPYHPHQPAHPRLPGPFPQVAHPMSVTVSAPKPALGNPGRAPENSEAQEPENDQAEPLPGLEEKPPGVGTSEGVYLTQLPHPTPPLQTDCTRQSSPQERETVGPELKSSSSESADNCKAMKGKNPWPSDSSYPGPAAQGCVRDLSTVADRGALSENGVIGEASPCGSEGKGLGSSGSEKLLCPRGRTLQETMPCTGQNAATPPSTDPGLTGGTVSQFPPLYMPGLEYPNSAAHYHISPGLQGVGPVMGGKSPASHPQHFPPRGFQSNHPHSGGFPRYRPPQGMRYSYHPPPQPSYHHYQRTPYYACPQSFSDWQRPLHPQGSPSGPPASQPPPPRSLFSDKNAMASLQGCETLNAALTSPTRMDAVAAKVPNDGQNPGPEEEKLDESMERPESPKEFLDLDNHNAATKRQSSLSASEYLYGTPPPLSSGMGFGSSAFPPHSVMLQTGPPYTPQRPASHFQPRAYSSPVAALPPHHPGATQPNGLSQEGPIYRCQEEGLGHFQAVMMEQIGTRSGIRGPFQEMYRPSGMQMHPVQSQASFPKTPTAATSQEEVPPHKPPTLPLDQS
Chain of Cytochrome P450 2C19 (P33261 whole entry): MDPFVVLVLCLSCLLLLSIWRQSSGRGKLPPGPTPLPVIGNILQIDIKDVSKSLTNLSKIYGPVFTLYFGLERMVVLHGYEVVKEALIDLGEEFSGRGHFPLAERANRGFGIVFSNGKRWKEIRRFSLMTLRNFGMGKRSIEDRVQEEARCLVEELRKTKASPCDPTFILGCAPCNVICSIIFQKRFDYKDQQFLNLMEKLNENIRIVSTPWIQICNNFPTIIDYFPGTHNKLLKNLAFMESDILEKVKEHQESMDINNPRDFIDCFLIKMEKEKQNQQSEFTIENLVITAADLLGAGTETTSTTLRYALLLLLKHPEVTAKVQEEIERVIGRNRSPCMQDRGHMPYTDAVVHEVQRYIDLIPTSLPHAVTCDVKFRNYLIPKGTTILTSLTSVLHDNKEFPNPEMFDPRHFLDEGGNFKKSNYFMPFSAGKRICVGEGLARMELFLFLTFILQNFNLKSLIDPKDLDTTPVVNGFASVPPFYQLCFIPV
Chain of Bromodomain and PHD finger-containing protein 3 (Homo sapiens) (Q9ULD4 whole entry, the tested form may be a part): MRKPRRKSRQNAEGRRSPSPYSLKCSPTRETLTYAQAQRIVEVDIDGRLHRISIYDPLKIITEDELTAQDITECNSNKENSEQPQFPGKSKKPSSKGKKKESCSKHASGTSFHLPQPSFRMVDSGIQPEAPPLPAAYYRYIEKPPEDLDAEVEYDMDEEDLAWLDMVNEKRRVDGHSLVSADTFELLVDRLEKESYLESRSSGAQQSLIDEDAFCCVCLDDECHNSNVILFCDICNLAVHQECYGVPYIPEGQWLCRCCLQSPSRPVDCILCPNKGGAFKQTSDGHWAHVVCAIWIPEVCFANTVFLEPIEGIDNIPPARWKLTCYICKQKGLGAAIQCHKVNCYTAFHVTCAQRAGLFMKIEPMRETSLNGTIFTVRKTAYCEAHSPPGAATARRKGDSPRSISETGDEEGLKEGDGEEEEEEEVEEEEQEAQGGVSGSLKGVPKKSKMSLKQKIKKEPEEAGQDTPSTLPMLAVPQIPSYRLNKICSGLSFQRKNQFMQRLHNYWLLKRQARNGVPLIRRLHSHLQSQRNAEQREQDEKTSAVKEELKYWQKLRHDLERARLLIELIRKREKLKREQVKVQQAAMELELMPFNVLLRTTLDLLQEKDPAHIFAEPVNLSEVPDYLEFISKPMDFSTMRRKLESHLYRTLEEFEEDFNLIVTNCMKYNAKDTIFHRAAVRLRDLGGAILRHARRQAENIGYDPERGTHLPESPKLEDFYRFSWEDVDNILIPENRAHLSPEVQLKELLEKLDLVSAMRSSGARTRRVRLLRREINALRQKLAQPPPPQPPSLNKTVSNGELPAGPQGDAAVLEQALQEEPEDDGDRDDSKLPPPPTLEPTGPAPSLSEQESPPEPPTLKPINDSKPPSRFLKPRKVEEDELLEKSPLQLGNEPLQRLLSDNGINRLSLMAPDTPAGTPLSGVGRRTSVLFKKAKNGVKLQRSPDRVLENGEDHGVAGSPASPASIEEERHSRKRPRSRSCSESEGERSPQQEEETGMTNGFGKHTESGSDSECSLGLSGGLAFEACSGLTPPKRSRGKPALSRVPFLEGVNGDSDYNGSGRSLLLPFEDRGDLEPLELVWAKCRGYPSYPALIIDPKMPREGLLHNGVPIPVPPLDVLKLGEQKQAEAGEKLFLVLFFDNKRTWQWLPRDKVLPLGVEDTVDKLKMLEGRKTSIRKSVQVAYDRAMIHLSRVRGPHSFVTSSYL
Chain of Tyrosine-protein kinase ABL1 (Homo sapiens) (P00519 whole entry): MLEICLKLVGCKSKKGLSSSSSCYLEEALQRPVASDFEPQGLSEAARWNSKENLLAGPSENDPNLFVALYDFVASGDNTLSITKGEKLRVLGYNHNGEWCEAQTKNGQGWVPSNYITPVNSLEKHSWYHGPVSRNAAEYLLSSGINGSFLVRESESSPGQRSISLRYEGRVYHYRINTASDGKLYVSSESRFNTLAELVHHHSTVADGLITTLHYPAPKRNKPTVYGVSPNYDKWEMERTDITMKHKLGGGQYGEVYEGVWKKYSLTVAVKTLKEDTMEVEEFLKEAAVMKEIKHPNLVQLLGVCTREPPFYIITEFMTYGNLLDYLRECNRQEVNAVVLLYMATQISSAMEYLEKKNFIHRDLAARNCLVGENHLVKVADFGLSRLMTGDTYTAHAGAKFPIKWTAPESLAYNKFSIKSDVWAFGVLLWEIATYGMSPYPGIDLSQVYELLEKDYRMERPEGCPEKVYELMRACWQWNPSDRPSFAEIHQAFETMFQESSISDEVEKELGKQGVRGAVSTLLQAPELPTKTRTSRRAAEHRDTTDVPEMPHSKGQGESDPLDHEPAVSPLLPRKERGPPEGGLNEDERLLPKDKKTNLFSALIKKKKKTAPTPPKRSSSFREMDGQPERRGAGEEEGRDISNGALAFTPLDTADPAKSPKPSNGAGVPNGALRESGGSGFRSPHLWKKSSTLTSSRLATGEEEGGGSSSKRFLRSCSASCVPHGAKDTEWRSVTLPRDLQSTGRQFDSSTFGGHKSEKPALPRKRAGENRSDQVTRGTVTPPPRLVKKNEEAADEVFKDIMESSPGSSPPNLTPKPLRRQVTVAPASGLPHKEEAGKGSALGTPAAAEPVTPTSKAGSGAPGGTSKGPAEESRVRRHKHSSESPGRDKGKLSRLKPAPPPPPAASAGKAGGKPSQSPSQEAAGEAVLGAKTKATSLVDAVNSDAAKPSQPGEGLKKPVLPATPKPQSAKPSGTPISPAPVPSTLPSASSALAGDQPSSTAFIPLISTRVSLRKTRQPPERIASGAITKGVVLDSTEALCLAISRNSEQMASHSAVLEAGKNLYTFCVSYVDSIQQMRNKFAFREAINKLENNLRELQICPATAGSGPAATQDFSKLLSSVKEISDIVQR

Q: With Cc1ccc(-n2nc(C(=O)N3C[C@@H](C)N[C@@H](C)C3)nc2-c2ccc3c(c2)N(C2CCCC2)[C@H](C)C(=O)N3C)cc1 as the compound, how does the Activity [1] read?
A: 70 to 100%

Q: And the Tmax [2]?
A: 1.1 h

Q: What about the TDI (Cytochrome P450 2C19) of the same compound?
A: Not Active

Q: And the t1/2 [3]?
A: 3.22 h

Q: What about the inhibition at 20 min, 10 µM (CYP3A4) of the same compound?
A: 23 to 28%

Q: What about the Activity [4] of the same compound?
A: 70 to 100%

Q: What about the Activity [5] of the same compound?
A: 70 to 100%

Q: And the Activity [6]?
A: 70 to 100%

Q: What about the Activity [7] of the same compound?
A: 70 to 100%

Q: What about the “inhibition activity call (active/inactive)” value [8] of the same compound?
A: Active

Q: And the inhibition [9]?
A: Active

Q: And the Activity (NCI-H522)?
A: Active

Q: What about the Activity (SK-OV-3) of the same compound?
A: Active

Q: What about the Activity (MV4-11 [10]) of the same compound?
A: Dose-dependent effect

Q: What about the Activity (MV4-11 [11]) of the same compound?
A: Dose-dependent effect

Q: And the Activity (MV4-11 [12])?
A: Dose-dependent effect

Q: What about the BPR [13] of the same compound?
A: 13.9%

Q: And the Cmax [14]?
A: 1250 ng/mL

Q: What about the AUC(0-t) [15] of the same compound?
A: 3820 ng·h/mL

Q: And the AUC(0-inf) [16]?
A: 16800 ng·h/mL

Q: And the AUC(0-inf) [17]?
A: 399 ng·h/mL

Q: And the AUC(0-inf) [18]?
A: 1270 ng·h/mL

Q: What about the half-life [19] of the same compound?
A: 2.8 h

Q: And the half-life [20]?
A: 1.8 h
